# Compound activity deposited in PubChem BioAssay by The Scripps Research Institute Molecular Screening Center.
# Only some compounds are listed: those with a hit (about 2.7% of all), similar ones and a draw of the others.
# IMP-1 inhibitor – IMP-1 metallo-beta-lactamase inhibitors, primary screen, biochemical, epi-absorbance readout, Pseudomonas aeruginosa enzyme | metallo-beta-lactamase IMP-1 (Pseudomonas aeruginosa) | purified IMP-1, nitrocefin hydrolysis, epi-absorbance fluorescence | inhibition, % at 5.6 µM | 290,000 tested, 0.45% active;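 active = inhibition above the mean plus 3 SD of all compounds in the same screening run, cut at about 4.5% in these data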;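 also: 0% = IMP-1 with DMSO and 100% = DMSO wells lacking enzyme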
#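 Test system: recombinant IMP-1 enzyme, purified / Medium: HEPES buffer pH 7.1 with ZnSO4 and Brij 35 / Doses: single dose, 5.6 µM / Times: 25 °C, 15 min preincubation, 25 min reaction / Detection: Epi-absorbance via hydrolysed-nitrocefin quenching of white-plate fluorescence, 480/530 nm, EDTA stop / Evaluation: percent inhibition from optical density relative to buffer-blank wells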
# VIM-2 inh – VIM-2 metallo-beta-lactamase inhibitors, primary screen, biochemical, epi-absorbance readout, Pseudomonas aeruginosa enzyme; 290,000 tested, 0.89% active; purified VIM-2, nitrocefin hydrolysis, epi-absorbance fluorescence; inhibition, % at 5.6 µM;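 active = inhibition above the mean of all tested compounds plus 3 SD, cutoff set per screening run, cut at about 7.5% in these data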;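 also: red hydrolysis product quenches plate fluorescence so inhibitors raise well fluorescence; 0% = enzyme with DMSO and 100% = DMSO without enzyme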
# CTSL1 counter-1 – Fasciola hepatica cathepsin L1 inhibitors, primary screen, counter-screen for PFM18AAP inhibitor project, biochemical, QFRET, fluorogenic peptide substrate | 300,000 tested, 0.49% active | recombinant F. hepatica cathepsin L1, Z-Leu-Arg-MCA fluorescence | inhibition, % at 5.96 µM;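 active = inhibition above the mean of all tested compounds plus 3 SD, set per screening campaign, cut at about 17% in these data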;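 also: 0% = plate median of test compound wells and 100% = 1 µM Z-Phe-Ala-diazomethylketone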
# PfM18AAP inh-1 – PfM18AAP inhibitors, malaria aminopeptidase, primary screen, biochemical, QFRET, recombinant enzyme; 290,000 tested, 1.2% active; inhibition, % at 7.35 µM; H-Glu-NHMec fluorogenic cleavage; M18 aspartyl aminopeptidase (Plasmodium falciparum 3D7);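 active = inhibition above the campaign mean inhibition over all tested compounds plus 3 SD, cut at about 28% in these data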;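 also: 0% = plate median of test compound wells and 100% = 2 mM ZnCl2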
# VIM-2 confirm – P. aeruginosa VIM-2 enzyme inhibition – biochemical, epi-absorbance, HTS, confirmation; shares compounds with IMP-1 inhibitor; purified VIM-2 enzyme, nitrocefin absorbance; inhibition, % at 5.6 µM; 200 tested, 73% active; in the data active = inhibition above about 8%;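 also: 0% = enzyme with vehicle and 100% = no enzyme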
# TEM-1 counter – Serine beta-lactamase TEM-1 inhibition, biochemical epi-absorbance counter-screen for IMP-1/VIM-2 inhibitor program; shares compounds with IMP-1 inhibitor; TEM-1 beta-lactamase, nitrocefin absorbance inhibition; inhibition, % at 5.6 µM; 200 tested, 50% active; AID 2184, 2009; in the data active = inhibition above about 0.66%
# Target sequence (P62593 whole entry, looked up): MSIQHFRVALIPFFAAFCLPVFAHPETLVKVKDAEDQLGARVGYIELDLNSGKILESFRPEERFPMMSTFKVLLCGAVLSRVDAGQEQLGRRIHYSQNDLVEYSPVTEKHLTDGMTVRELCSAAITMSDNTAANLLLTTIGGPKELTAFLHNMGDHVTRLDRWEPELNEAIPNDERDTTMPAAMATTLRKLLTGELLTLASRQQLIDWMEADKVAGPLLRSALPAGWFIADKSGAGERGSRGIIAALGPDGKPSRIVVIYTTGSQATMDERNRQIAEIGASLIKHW
# IMP-1 confirm – IMP-1 metallo-beta-lactamase inhibitors, confirmation, biochemical, epi-absorbance, hits shared with VIM-2 screen. shares compounds with IMP-1 inhibitor. purified IMP-1 enzyme, absorbance substrate hydrolysis. inhibition, % at 5.6 µM. 200 tested, 60% active; in the data active = inhibition above about 4.9%;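 also: 0% = enzyme with vehicle and 100% = vehicle without enzyme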
# PfM18AAP inh-2 – PfM18AAP inhibitors, malaria aminopeptidase, confirmation, biochemical, QFRET, recombinant enzyme, triplicate; inhibition, % at 7.35 µM; 2,400 tested, 28% active; shares compounds with PfM18AAP inh-1; H-Glu-NHMec fluorogenic cleavage;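 active = mean inhibition over replicate wells above the hit cutoff set for the earlier primary screen, cut at about 29% in these data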;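 also: 0% = median of test compound wells and 100% = 2 mM ZnCl2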
# CTSL1 counter-2 – cathepsin L1 inhibitors, retest, confirmation, counter-screen for PFM18AAP inhibitor project, biochemical, QFRET, triplicate; shares compounds with PfM18AAP inh-1; purified cathepsin L1, Z-Leu-Arg-MCA fluorescence; inhibition, % at 5.96 µM; 2,400 tested, under 10 active; AID 2178, 2009;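 active = average inhibition across replicates above the hit cutoff set in the earlier primary screen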;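 also: 0% = median of test compound wells and 100% = Z-Phe-Ala-diazomethylketone 1 µM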
# Target sequence (P07711 whole entry, looked up): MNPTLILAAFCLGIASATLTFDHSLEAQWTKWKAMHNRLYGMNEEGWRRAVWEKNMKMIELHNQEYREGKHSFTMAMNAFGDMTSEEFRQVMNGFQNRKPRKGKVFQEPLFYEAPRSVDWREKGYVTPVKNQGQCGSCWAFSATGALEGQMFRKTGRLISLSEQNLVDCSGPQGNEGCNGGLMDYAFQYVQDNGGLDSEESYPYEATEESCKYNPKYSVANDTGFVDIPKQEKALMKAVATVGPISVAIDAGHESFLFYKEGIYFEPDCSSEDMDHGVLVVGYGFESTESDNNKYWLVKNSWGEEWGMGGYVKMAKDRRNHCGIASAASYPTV
# An asterisk follows results filed as active; · = no result shown.
SMILES,IMP-1 inhibitor,VIM-2 inh,CTSL1 counter-1,PfM18AAP inh-1,VIM-2 confirm,TEM-1 counter,IMP-1 confirm,others
CC(C)c1ccc(OCC(=O)N(Cc2ccccc2)c2ccccn2)cc1,-3.0,-0.8,7.5,0.4,·,·,·,
CCc1noc(C)c1C(=O)N1CCN(S(=O)(=O)c2ccc(Cl)s2)CC1,·,·,0.1,·,·,·,·,
CCOc1ccc(C(=O)NCc2ccco2)cc1OC,-1.9,-0.6,·,-5.4,·,·,·,
N#CC1=C(N)S[C@H](C(=O)C23CC4CC(CC(C4)C2)C3)[C@H]1c1ccncc1,54.9*,21.6*,4.5,9.3,-0.4,-4.8,5.8*,
CC(OC(=O)c1c2c(nc3ccccc13)/C(=C\c1ccc3c(c1)OCO3)CCC2)C(=O)Nc1ccc(S(N)(=O)=O)cc1 (configuration not stated),13.5*,17.6*,·,5.5,14.8*,28.6*,10.4*,
CCCC(C)c1nnc(NC(=O)CS(=O)(=O)Cc2ccccc2)s1 (configuration not stated),0.2,-2.6,0.1,4.5,·,·,·,
C/C(=N\NC(=O)c1ccc([N+](=O)[O-])cc1Cl)c1ccccc1,-2.5,-4.2,-6.4,6.1,·,·,·,
CN(/N=C/c1ccc(N(C)C)cc1)C1=NS(=O)(=O)c2ccccc21,24.2*,51.5*,3.0,4.2,29.1*,14.3*,23.7*,
C=CC#CC[N+]1(CC#Cc2ccccc2)CCOCC1,19.7*,20.2*,·,3.9,33.8*,-5.5,-2.9,
COc1cc(NC(=O)C(C)Oc2ccccc2)c(OC)cc1NC(=O)c1ccccc1 (configuration not stated),-0.8,1.7,1.7,-8.3,·,·,·,
O=C1C=C(O)CC(c2ccco2)C1 (configuration not stated),-3.3,-1.6,-6.0,11.6,·,·,·,
CC1CCN(C(=O)CSc2nnc(CNC(=O)COc3ccc(Cl)cc3)o2)CC1,35.3*,7.2,3.7,-2.5,1.2,-0.7,-0.5,
c1nc(NCCN2CCOCC2)c2sc3nc(N4CCOCC4)c4c(c3c2n1)CCC4,7.6*,9.5*,-0.1,1.5,15.9*,-4.2,-1.2,
O=C(Nc1ncn[nH]1)C(F)(F)C(F)F,-1.5,-2.7,-0.1,31.9*,·,·,·,PfM18AAP inh-2=8.2;CTSL1 counter-2=-7.7
O=C1CS/C(=N/N=C/c2cccs2)N1Cc1ccc(F)cc1,-3.6,-3.8,3.1,1.6,·,·,·,
CCN1C(=O)c2cccc3c(N)ccc(c23)C1=O,43.3*,48.4*,3.8,-8.5,45.0*,50.6*,34.9*,
COc1ccccc1NC(=O)C(C)OC(=O)C1CCN(S(=O)(=O)c2ccc(C)c(C)c2)CC1 (configuration not stated),·,·,-1.7,·,·,·,·,
O=C(CN1CCN(c2ccc(O)cc2)CC1)Nc1ccc2c(c1)OCCO2,-2.8,-4.4,-2.0,38.2*,·,·,·,PfM18AAP inh-2=-1.5;CTSL1 counter-2=5.2
O=C1CCN2C=Nc3cccc4ccc1c2c34,12.1*,12.1*,0.9,17.3,31.6*,28.5*,24.4*,
O=C(Cn1cncn1)NCc1ccc(Cl)cc1,-1.2,-1.1,1.0,-0.4,·,·,·,
c1ccc2c(OCCCN3CCCCCC3)cccc2c1,-0.2,-1.1,0.2,-0.1,·,·,·,
O=[N+]([O-])c1ccc(Cl)c(C[n+]2cccc3ccccc32)c1,0.4,0.7,-3.1,3.2,·,·,·,
O=C(O)C1Sc2[nH]c(=O)sc2C2c3ccc(O)cc3OC(=O)C12 (configuration not stated),8.6*,7.9*,4.0,37.6*,4.6,-4.7,3.9,PfM18AAP inh-2=5.5;CTSL1 counter-2=-6.8
CCNC(=S)NC(=NCc1cccnc1)Nc1nc(C)cc(C)n1,-0.6,5.8,-1.1,32.2*,·,·,·,PfM18AAP inh-2=-12.5;CTSL1 counter-2=-2.8
Cc1ccc2nc3c(cc(C(=O)NCCCn4ccnc4)n3C)c(=O)n2c1,8.4*,14.6*,3.8,4.8,2.3,-0.6,-1.9,
SMILES,IMP-1 inhibitor,VIM-2 inh,CTSL1 counter-1,PfM18AAP inh-1,VIM-2 confirm,TEM-1 counter,IMP-1 confirm,others
Cc1nn(C)c(C)c1N1C(=O)c2cccc3c(N)ccc(c23)C1=O,35.0*,30.8*,-0.4,8.1,41.8*,54.7*,37.7*,
CC(=O)c1c(C(C)=O)c(C)n(-c2ccc(N)c(C)c2)c1C,-7.4,-2.0,-3.2,32.4*,·,·,·,PfM18AAP inh-2=-40.4;CTSL1 counter-2=0.0
CN1C(=O)/C(=C\c2ccc(N(C)C)cc2)OC1=S,9.5*,8.0*,·,6.9,8.3*,18.1*,6.1*,
Cc1ccc(CO/N=C/C2=C(Cl)c3ccccc3CC2)cc1,-2.5,-2.0,1.4,4.6,·,·,·,
COc1ccc(-c2cc(=O)oc3c(C)c(OCC(=O)NCCCn4ccnc4)ccc23)cc1,38.0*,19.3*,0.1,0.0,25.8*,-4.3,31.8*,
CCCCC(=O)N/N=C/c1ccc(-c2ccc([N+](=O)[O-])cc2)o1,1.1,-2.4,-0.6,1.4,·,·,·,
CCCN1C(=O)c2cccc3c(N4CCCCC4)ccc(c23)C1=O,23.6*,32.2*,-1.3,-8.1,11.8*,6.5*,5.5*,
Cc1cc(OCC(=O)NC2CC(C)(C)NC(C)(C)C2)c(C)cc1Br,-0.9,-0.6,2.3,-0.2,·,·,·,
CC(=O)NS(=O)(=O)c1ccc(NC(=O)c2ccccn2)cc1,-2.2,1.5,1.5,-8.4,·,·,·,
Cc1cccc2sc(NNC(=O)c3ccc(S(=O)(=O)N4CCCC(C)C4)cc3)nc12 (configuration not stated),-0.5,-2.4,4.0,37.6*,·,·,·,PfM18AAP inh-2=-24.5;CTSL1 counter-2=1.8
CCCCN1CCc2c([nH]c3c(C)cccc23)C1=O,-3.6,-0.6,0.4,2.1,·,·,·,
Cc1ccc(C)c(NC(=O)Cn2nnc(C(=O)NCc3cccs3)c2N)c1,-0.6,-0.5,-1.6,-2.1,·,·,·,
Cc1cccc(C)c1NC(=O)COC(=O)c1c2c(nc3ccccc13)/C(=C\c1ccc3c(c1)OCO3)CCC2,16.8*,20.0*,2.2,14.2,0.2,-4.0,-1.2,
O=C(CNC(=O)c1ccc(Br)o1)Nc1cccc(S(=O)(=O)N2CCOCC2)c1,·,·,-5.9,·,·,·,·,
